Measured values gathered from unrelated publications.
Lines come from different studies, so protocols differ.
WDR5: WD repeat-containing protein 5 (WDR5, Homo sapiens, UniProt P61964)
HDAC7: Histone deacetylase 7 (HDAC7, Homo sapiens, UniProt Q8WUI4)
OfChi-h: Chitinase (OfChi-h, Ostrinia furnacalis, UniProt Q4AE59)
PRKCE: Protein kinase C epsilon type (PRKCE, Homo sapiens, UniProt Q02156)

C[C@@H]1CN(c2ccc(-c3cc(C(=O)NCCOCCOCCOCCOCCNC(=O)Cn4cc(-c5[nH]cc(C(=O)N[C@@H](CC(N)=O)c6ccc(F)c(Cl)c6)c5-c5ccc(Cl)cc5F)cn4)ccc3F)cc2NC(=O)c2c[nH]c(=O)cc2C(F)(F)F)C[C@H](C)N1C — ΔTm (WDR5; thermal stability; DSF; 5.5 µM): 13.4 °C
O=C(/C=C/c1cccc(OS(=O)(=O)Oc2ccc(C(F)(F)F)cc2)c1)NO — inhibition (HDAC7; enzyme activity; inhibitor; fluorescence; 10 µM): 30%
CC(C)OC(=O)CNc1cccc(CN(Cc2ccc(-n3cccn3)cc2)S(=O)(=O)c2cccnc2)n1 — inhibition (Beta-2 adrenergic receptor (ADRB2, Homo sapiens, UniProt P07550); ligand displacement; radioligand; 10 µM): 2%
CN(C)c1nc(NCc2cccc(C(F)(F)F)c2)c(/N=N/c2ccc(Cl)cc2)c(N(C)C)n1 — inhibition (OfChi-h; enzyme activity; inhibitor; fluorescence; 1 µM): 91.9%
Cc1cc([C@@H](C)Nc2ccccc2C(=O)O)c2nc(N3CCC(F)(F)CC3)c(C#N)c(=O)n2c1 — remaining binding (PRKCE; binding; competition with immobilised ligand; 1 µM): 100%
O=C(NO)c1cc(F)cc(OS(=O)(=O)Oc2ccccc2)c1 — inhibition (HDAC7; enzyme activity; inhibitor; fluorescence; 10 µM): 47%
COc1cc(-c2cncc3c2CN(C)Cc2cc(N4CCNCC4)ccc2-3)cc(OC)c1OC — remaining activity (G protein-coupled receptor kinase 6 (GRK6, Homo sapiens, UniProt P43250); enzyme activity; inhibitor; 1 µM): 112%
C[C@@H]1CN(c2ccc(-c3cc(C(=O)NCCOCCOCCOCCOCCNC(=O)/C=C/c4[nH]cc(C(=O)N[C@@H](CC(N)=O)c5ccc(F)c(Cl)c5)c4-c4ccc(Cl)cc4F)ccc3F)cc2NC(=O)c2c[nH]c(=O)cc2C(F)(F)F)C[C@H](C)N1C — ΔTm (WDR5; thermal stability; DSF; 5.5 µM): 10.6 °C
CNc1ncc2c(/C=C/C(=O)N3CCC(OC)CC3)nn(Cc3cccc(C(F)(F)F)c3)c2n1 — remaining activity (PRKCE; enzyme activity; inhibitor; radiometric; 1 µM): 99%
CN(C)c1nc(NCc2cccc(F)c2)c(/N=N/c2ccc(Cl)cc2)c(N(C)C)n1 — inhibition (OfChi-h; enzyme activity; inhibitor; fluorescence; 1 µM): 82.7%
C=CC(=O)N1CCC(COCC(=O)N2CCN(c3nc(-c4cnc(N)nc4C(F)F)nc(N4CCOC[C@@H]4C)n3)CC2)CC1 — remaining binding (Cyclin-dependent kinase-like 3 (CDKL3, Homo sapiens, UniProt Q8IVW4); binding; competition with immobilised ligand; 1 µM): 100%
C=CS(=O)(=O)c1ccc(Nc2nc(OCC3CCCCC3)c3nc[nH]c3n2)cc1 — koff (Gasdermin-D (GSDMD, Homo sapiens, UniProt P57764); binding; BLI): 0.0439 s⁻¹
O=C(Cn1cc(C=CC(=O)c2ccc(F)cc2)nn1)Nc1nc(-c2ccccc2)cs1 — inhibition (72 kDa type IV collagenase (MMP2, Homo sapiens, UniProt P08253); enzyme activity; inhibitor; 0.5 µM): 40.6%
